Data reported in ChEMBL document CHEMBL4725413, “Quinoline-Pyrazole Scaffold as a Novel Ligand of Galectin-3 and Suppressor of TREM2 Signaling” (ACS Med Chem Lett, 2020).

Key:
[1] = test system: BV-2; assay: Antiinflammatory activity in mouse BV-2 cells assessed as reduction in Abeta-induced TNFalpha release at 10 uM incubated for 12 hrs by ELISA relative to control; type: functional
In short: (§1)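 BV2 microglia co-treated with Aβ fibrils (10 μM) for 12 h, with or without a range of test-compound concentrations. TNFα, IL12 and IL8 were quantified in culture medium. Values are relative to untreated control. Mean ± SD, n = 3.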

[2] = test system: BV-2; assay: Antiinflammatory activity in mouse BV-2 cells assessed as reduction in Abeta-induced IL-12 release at 10 uM incubated for 12 hrs by ELISA relative to control; type: functional; in short: as §1
[3] = test system: BV-2; assay: Antiinflammatory activity in mouse BV-2 cells assessed as reduction in Abeta-induced IL-8 release incubated for 12 hrs by ELISA; type: functional, cell-based; settings: dose microM 2.5-10, time 12.0 hrs; in short: as §1
[4] = test system: BV-2; assay: Antiinflammatory activity in mouse BV-2 cells assessed as reduction in Abeta-induced IL-12 release incubated for 12 hrs by ELISA; type: functional, cell-based; settings: dose microM 2.5-10, time 12.0 hrs; in short: as §1
[5] = test system: BV-2; assay: Antiinflammatory activity in mouse BV-2 cells assessed as reduction in Abeta-induced TNFalpha release incubated for 12 hrs by ELISA; type: functional, cell-based; settings: dose microM 2.5-10, time 12.0 hrs; in short: as §1
[6] = target: T1, Galectin-3 (Homo sapiens, UniProt P17931); assay: Inhibition of galectin 3 in mouse BWZ cells transfected with TREM2 and DAP12 assessed as reduction in lacZ activity incubated for 24 hrs by lacZ reporter gene based beta-galactosidase assay; type: cell-based; settings: dose microM 2.5-10, time 24.0 hrs
T1 sequence (P17931 whole entry): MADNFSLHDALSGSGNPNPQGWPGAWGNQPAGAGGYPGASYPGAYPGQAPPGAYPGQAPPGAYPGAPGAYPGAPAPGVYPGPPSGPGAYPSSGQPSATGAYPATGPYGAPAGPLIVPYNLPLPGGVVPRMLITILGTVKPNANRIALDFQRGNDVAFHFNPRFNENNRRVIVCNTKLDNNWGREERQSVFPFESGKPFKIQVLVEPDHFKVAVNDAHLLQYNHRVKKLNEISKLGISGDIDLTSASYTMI
In short: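 TREM2-DAP12 reporter assay in BWZ thymoma cells transfected with TREM2 and DAP12. Galectin-3 (5 μM) was the stimulant, co-incubated with a range of compound concentrations. NFAT-driven LacZ β-galactosidase activity was the read-out. Controls were unstimulated cells and galectin-stimulated cells without compound, plus untransfected BWZ cells. Mean ± SD, n = 3.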

[7] = target: T1, Galectin-3; assay: Binding affinity to recombinant human galectin 3 assessed as dissociation constant by fluorescent anisotropy assay
In short: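 Fluorescence anisotropy. Increasing galectin concentrations were titrated against a fixed concentration of small molecule until anisotropy reached a maximum (saturation), and Kd was derived from this.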

[8] = target: T1, Galectin-3; assay: Binding affinity to recombinant human galectin 3 assessed as dissociation constant by SPR assay
In short: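 SPR with galectin-3 for Kd estimation. TREM2 was also run by SPR as a counter-target.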

[9] = target: Galectin-1 (Homo sapiens, UniProt P09382); assay: Binding affinity to recombinant human galectin 1 assessed as dissociation constant by fluorescent anisotropy assay
Sequence of Galectin-1 (P09382 whole entry): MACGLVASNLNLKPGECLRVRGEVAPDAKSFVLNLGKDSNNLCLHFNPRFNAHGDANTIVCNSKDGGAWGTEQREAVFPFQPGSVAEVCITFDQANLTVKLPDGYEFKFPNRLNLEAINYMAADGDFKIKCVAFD

[10] = Inhibition of recombinant human galectin-3/recombinant human TREM2 interaction assessed as reduction in TR-FRET signal incubated for 3 hrs by TR-FRET assay
In short: (§2)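 TR-FRET using Eu cryptate-labelled galectin-3 (donor) and Alexa Fluor 647-labelled TREM2 (acceptor). Disruption of binding lowers the TR-FRET ratio. Single-point screening was at 10 μM, with hits defined as >5 SD below the mean signal. Dose-response runs gave IC50.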

[11] = species on record: Homo sapiens; assay: Inhibition of recombinant human galectin-3/recombinant human TREM2 interaction assessed as reduction in TR-FRET signal at 10 uM incubated for 3 hrs by TR-FRET assay relative to control; in short: as §2

inhibition [6]: Dose-dependent effect
Kd [7]: 150 nM
Kd [8]: 290 nM
Kd [9]: > 500000 nM
IC50 [10]: 91 nM
inhibition [11]: > 95%
SMILES: Cn1cc(-c2ccncc2)c(-c2ccc(OCc3ccc4ccccc4n3)cc2)n1 [MARDEPODECT]
inhibition at 10 µM [1]: 50%
inhibition at 10 µM [2]: 40%
inhibition [3]: Dose-dependent effect
inhibition [4]: Dose-dependent effect
inhibition [5]: Dose-dependent effect
